Laboratory results: ChEMBL document CHEMBL1148785, “Second generation tetrahydroquinoline-based protein farnesyltransferase inhibitors as antimalarials” (J Med Chem, 2007)

Key:
Plasmodium falciparum [1] = experiment: Inhibition of Plasmodium falciparum protein farnesyltransferase at 50 nM by scintillation proximity assay
Plasmodium falciparum [2] = experiment: Inhibition of Plasmodium falciparum protein farnesyltransferase at 5 nM by scintillation proximity assay
Plasmodium falciparum [3] = experiment: Inhibition of Plasmodium falciparum protein farnesyltransferase at 0.5 nM by scintillation proximity assay
Plasmodium falciparum [4] = experiment: Antimalarial activity against Plasmodium falciparum 3D7; type: functional; details: Plasmodium falciparum, 3D7; read-out: ED50 (the source's name)
Method in brief: (§1)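 Asynchronous culture in type A+ erythrocytes at 0.5% parasitemia and 0.5% hematocrit, grown in RPMI-1640 with 20% heat-inactivated human A+ plasma. Compound was serially diluted from a top final 5 µM, with DMSO vehicle as 100% growth. Plates ran 48 h at 37 °C under 5% CO2/5% O2/90% N2, then [3H]-hypoxanthine (0.3 µCi) for 24 h. Filter-harvested counts were corrected for the uninfected-RBC background. ED50 by linear regression; duplicates averaged.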

Plasmodium falciparum [5] = experiment: Antimalarial activity against Plasmodium falciparum K1; type: functional; details: Plasmodium falciparum, K1; read-out: ED50 (the source's name); method in brief: as §1

Row | Structure (SMILES) | inhibition (Plasmodium falciparum [1]) [%] | inhibition (Plasmodium falciparum [2]) [%] | inhibition (Plasmodium falciparum [3]) [%] | EC50 (Plasmodium falciparum [4]) [nM] | EC50 (Plasmodium falciparum [5]) [nM]
1 | Cn1cncc1CN1CC(N(Cc2ccccc2F)C(=O)C2CC2)Cc2cc(C#N)ccc21 (stereo not given) | 33 | 0 | 0 | 950 | 2000
2 | Cn1cc(S(=O)(=O)N(Cc2ccc(S(C)(=O)=O)cc2)C2Cc3cc(C#N)ccc3N(Cc3cncn3C)C2)cn1 (stereo not given) | 97 | 88 | 36 | 75 | 60
3 | Cn1cncc1CN1CC(N(Cc2ccc(S(C)(=O)=O)cc2)S(=O)(=O)c2cncn2C)Cc2cc(C#N)ccc21 (stereo not given) | 100 | 100 | 84 | < 20 | < 20
4 | Cn1cnc(S(=O)(=O)N(CCn2cccc2)C2Cc3cc(C#N)ccc3N(Cc3cncn3C)C2)c1 (stereo not given) | 99 | 98 | 54 | 1.8 | 1.8
5 | Cn1cc(S(=O)(=O)N(Cc2ccccc2F)C2Cc3cc(C#N)ccc3N(Cc3cncn3C)C2)cn1 (stereo not given) | 94 | 62 | 23 | 175 | 175
6 | Cn1cnc(S(=O)(=O)N(CCCCON2C(=O)c3ccccc3C2=O)C2Cc3cc(C#N)ccc3N(Cc3cncn3C)C2)c1 (stereo not given) | 99 | 96 | 57 | 140 | 100
7 | COC(=O)N1CCC(CN(C2Cc3cc(C#N)ccc3N(Cc3cncn3C)C2)S(=O)(=O)c2ccc(OC)cc2)CC1 (stereo not given) | 98 | 79 | 14 | 170 | 190
8 | CCS(=O)(=O)N1CCC(CN(C2Cc3cc(C#N)ccc3N(Cc3cncn3C)C2)S(=O)(=O)c2ccccn2)CC1 (stereo not given) | 98 | 56 | 94 | 75 | 55
9 | COC(=O)N1CCC(CN(C2Cc3cc(C#N)ccc3N(Cc3cncn3C)C2)S(=O)(=O)c2ncn(C)c2C)CC1 (stereo not given) | 100 | 97 | 49 | 35 | < 20
10 | COC(=O)N1CCC(CN(C2Cc3cc(C#N)ccc3N(Cc3cncn3C)C2)S(=O)(=O)c2cccc3nonc23)CC1 (stereo not given) | 99 | 89 | 31 | 135 | 100
11 | Cn1cnc(S(=O)(=O)N(CCc2c[nH]c3ccccc23)C2Cc3cc(C#N)ccc3N(Cc3cncn3C)C2)c1 (stereo not given) | 97 | 91 | 55 | 130 | 130
12 | COC(=O)N1CCC(CN(C2Cc3cc(C#N)ccc3N(Cc3cncn3C)C2)S(=O)(=O)c2ccccc2)CC1 (stereo not given) | 98 | 93 | 43 | 50 | 70
13 | CC(C)S(=O)(=O)N1CCC(CN(C2Cc3cc(C#N)ccc3N(Cc3cncn3C)C2)S(=O)(=O)c2ccccn2)CC1 (stereo not given) | 96 | 17 | 89 | 75 | 55
14 | COC(=O)N1CCC(CN(C2Cc3cc(C#N)ccc3N(Cc3cncn3C)C2)S(=O)(=O)c2cccc3ccccc23)CC1 (stereo not given) | 88 | 39 | 2 | 550 | 1700
15 | Cn1cncc1CN1CC(N(CCC2(C)OCC(C)(C)CO2)S(=O)(=O)c2ccccn2)Cc2cc(C#N)ccc21 (stereo not given) | 95 | 66 | 18 | 440 | 240
16 | COC(=O)N1CCC(CN(C2Cc3cc(C#N)ccc3N(Cc3cncn3C)C2)S(=O)(=O)c2ccc(C(=O)O)o2)CC1 (stereo not given) | 89 | 49 | 5 | > 5000 | 675
17 | CCS(=O)(=O)N(Cc1ccccc1F)C1Cc2cc(C#N)ccc2N(Cc2cncn2C)C1 (stereo not given) | 61 | 11 | 0 | 820 | 2100
18 | COC(=O)N1CCC(CN(C2Cc3cc(C#N)ccc3N(Cc3cncn3C)C2)S(=O)(=O)c2cc(C)cs2)CC1 (stereo not given) | 99 | 86 | 25 | 62 | 140
19 | CC(=O)OCC(=O)N(Cc1ccccc1F)C1Cc2cc(C#N)ccc2N(Cc2cncn2C)C1 (stereo not given) | 33 | 0 | 0 | 690 | 750
20 | Cn1cnc(S(=O)(=O)N(CCc2ccc(F)cc2)C2Cc3cc(C#N)ccc3N(Cc3cncn3C)C2)c1 (stereo not given) | 100 | 95 | 42 | 50 | 65
21 | Cn1cnc(S(=O)(=O)N(Cc2ccc(S(C)(=O)=O)cc2Cl)C2Cc3cc(C#N)ccc3N(Cc3cncn3C)C2)c1 (stereo not given) | 99 | 98 | 69 | 57 | < 20
22 | COC(=O)N1CCC(CN(C2Cc3cc(C#N)ccc3N(Cc3cncn3C)C2)S(=O)(=O)c2ccc3c(c2)OCCCO3)CC1 (stereo not given) | 99 | 81 | 24 | 138 | 105
23 | COC(=O)N1CCC(CN(C2Cc3cc(C#N)ccc3N(Cc3cncn3C)C2)S(=O)(=O)N(C)C)CC1 (stereo not given) | 58 | 19 | 0 | 1600 | 2400

Now from value to compound:

Row | inhibition (Plasmodium falciparum [1]) [%] | inhibition (Plasmodium falciparum [2]) [%] | inhibition (Plasmodium falciparum [3]) [%] | EC50 (Plasmodium falciparum [4]) [nM] | EC50 (Plasmodium falciparum [5]) [nM] | Structure (SMILES)
24 | 46 | 0 | 0 | 2900 | 1800 | Cc1ccccc1CN(C1Cc2cc(-c3ccccc3)ccc2N(Cc2cn(C)cn2)C1)S(=O)(=O)c1cn(C)cn1 (stereo not given)
25 | 92 | 20 | 0 | 490 | 890 | Cn1cnc(S(=O)(=O)N(Cc2ncoc2-c2ccccc2)C2Cc3cc(C#N)ccc3N(Cc3cncn3C)C2)c1 (stereo not given)
26 | 11 | 6 | 6 | > 5000 | 3000 | Cn1cnc(CN2CC(N(CC(=O)NC(C)(C)C)S(=O)(=O)c3ccccn3)Cc3cc(-c4ccccc4)ccc32)c1 (stereo not given)
27 | 98 | 81 | 18 | 2400 | 750 | Cn1cnc(CN2CC(N(CCNC(=O)OC(C)(C)C)S(=O)(=O)c3cn(C)cn3)Cc3cc(-c4ccccc4)ccc32)c1 (stereo not given)
28 | 99 | 93 | 36 | 71 | 75 | Cn1cnc(S(=O)(=O)N(Cc2ccccc2C(F)(F)F)C2Cc3cc(C#N)ccc3N(Cc3cncn3C)C2)c1 (stereo not given)
29 | 32 | 0 | 0 | 450 | 350 | CC(C)OC(=O)N1CCC(CN(C2Cc3cc(-c4ccccc4)ccc3N(Cc3cn(C)cn3)C2)S(=O)(=O)c2cn(C)cn2)CC1 (stereo not given)
30 | 97 | 89 | 21 | 380 | 360 | C=C(Br)CN(C1Cc2cc(-c3ccccc3)ccc2N(Cc2cncn2C)C1)S(=O)(=O)c1cn(C)cn1 (stereo not given)
31 | 95 | 53 | 1 | 300 | 1500 | Cn1cncc1CN1CC(N(CCc2ccccc2C(F)(F)F)S(=O)(=O)c2ccccn2)Cc2cc(C#N)ccc21 (stereo not given)
32 | 11 | 5 | 1 | 2600 | 3600 | CCOc1ccccc1CN(C1Cc2cc(C#N)ccc2N(Cc2cncn2C)C1)S(=O)(=O)c1cn(C)cn1 (stereo not given)
33 | 99 | 87 | 37 | 375 | 350 | COC(=O)CN(C1Cc2cc(-c3ccccc3)ccc2N(Cc2cn(C)cn2)C1)S(=O)(=O)c1cn(C)cn1 (stereo not given)
34 | 90 | 59 | 15 | 230 | 400 | COC(=O)N(C)CCCCN(C1Cc2cc(C#N)ccc2N(Cc2cncn2C)C1)S(=O)(=O)c1ccccn1 (stereo not given)
35 | 99 | 35 | 87 | 70 | 81 | Cn1cncc1CN1CC(N(CC2CCN(C(=O)c3cccs3)CC2)S(=O)(=O)c2ccccn2)Cc2cc(C#N)ccc21 (stereo not given)
36 | 90 | 38 | 0 | 460 | 150 | Cn1cnc(CN2CC(N(CCn3cccc3)S(=O)(=O)c3cn(C)cn3)Cc3cc(-c4ccccc4)ccc32)c1 (stereo not given)
37 | 35 | 12 | 3 | 3400 | 3000 | COC(=O)N1CCC(CN(C2Cc3cc(C#N)ccc3N(Cc3cccnc3)C2)S(=O)(=O)c2ccccn2)CC1 (stereo not given)
38 | 88 | 46 | 0 | 4600 | 3500 | Cn1cnc(CN2CC(N(Cc3ccc(C(F)(F)F)o3)S(=O)(=O)c3cn(C)cn3)Cc3cc(-c4ccccc4)ccc32)c1 (stereo not given)
39 | 86 | 44 | 10 | 730 | 750 | Cn1cncc1CN1CC(N(Cc2ccccc2F)S(=O)(=O)c2ccccc2)Cc2cc(C#N)ccc21 (stereo not given)
40 | 91 | 38 | 0 | 650 | 3000 | Cn1cncc1CN1CC(N(Cc2ccccc2C(F)(F)F)S(=O)(=O)c2ccccn2)Cc2cc(C#N)ccc21 (stereo not given)
41 | 96 | 93 | 17 | 144 | 965 | Cc1noc(C)c1CN(C1Cc2cc(C#N)ccc2N(Cc2cncn2C)C1)S(=O)(=O)c1ccccn1 (stereo not given)
